Experimental data from different studies.
Each line is one published result; the experiments were not run side by side.
RET V804L: Proto-oncogene tyrosine-protein kinase receptor Ret (RET, Homo sapiens, UniProt P07949, V804L)
RET: Proto-oncogene tyrosine-protein kinase receptor Ret (RET, Homo sapiens, UniProt P07949)
RET M918T: Proto-oncogene tyrosine-protein kinase receptor Ret (RET, Homo sapiens, UniProt P07949, M918T)
RET V804M: Proto-oncogene tyrosine-protein kinase receptor Ret (RET, Homo sapiens, UniProt P07949, V804M)

SMILES	target	effect on	technique	tested at	remaining binding [%]
O=C(c1ccc(Nc2ncc(Cl)c(-c3ccc(Cl)s3)n2)cc1)N1CCC(N2CCCC2)CC1	RET V804L	binding	competition with immobilised ligand	1 µM	10
CCN1CCN(Cc2ccc(C(=O)Nc3ccc(C)c(Oc4ccc5c(c4)CC(=O)N5)c3)cc2C(F)(F)F)CC1	RET	binding	competition with immobilised ligand	1 µM	14
CC1CCCN1c1nccc(-c2cnn3ncccc23)n1 (stereo not shown)	RET M918T	binding	–	1 µM	89
Cc1cnc(Nc2ccc(C(=O)N3CCC(N4CCCC4)CC3)cc2)nc1-c1cc2ccccc2s1	RET M918T	binding	competition with immobilised ligand	1 µM	5.2
C[C@@H]1CN(c2ccc3ncc(-c4ccc5[nH]nc(C6CC6)c5c4)n3n2)C[C@H](C)O1	RET	binding	competition with immobilised ligand	50 nM	88
CN(C)c1nccc(-c2cnc3ncccn23)n1	RET	binding	–	1 µM	91
c1ccc(N2CCN(Cc3nc4ccccc4[nH]3)CC2)nc1	RET	cell-free assay	competition with immobilised ligand	1 µM	100
O=C(NCCCN1CCOCC1)c1ccc(Nc2nccc(-c3cc4ccccc4s3)n2)cc1	RET	binding	competition with immobilised ligand	1 µM	55
O=C(N1CCS(=O)(=O)CC1)N1C[C@H](c2ccc(OC(F)(F)F)cc2)C[C@H](c2nc(C3CC3)no2)C1	RET M918T	cell-free assay	competition with immobilised ligand	1 µM	92
O=C(NCC1CCOCC1)c1n[nH]cc1NC(=O)c1c(F)cccc1F	RET M918T	binding	competition with immobilised ligand	1 µM	96
CNC(=O)Nc1ccc2c(c1)CC[C@@]21OC(=O)N(CC(=O)N(Cc2ccc(F)cc2)[C@@H](C)C(F)(F)F)C1=O	RET V804M	cell-free assay	competition with immobilised ligand	1 µM	98
N[C@@H]1CCN(c2nccc(-c3cnn4ncccc34)n2)C1	RET V804M	binding	–	1 µM	99
CN1CCN(c2ccc(Nc3nccc(-c4ccccc4)n3)cc2C(F)(F)F)CC1	RET M918T	binding	–	10 µM	27
C[C@@H](c1ccc(-n2cnc3c(N)ncnc32)cc1)N1CCc2nn(C)c(Cc3ccccc3)c2C1=O	RET V804L	binding	competition with immobilised ligand	0.1 µM	99
O=C(N[C@H]1CCCCC/C=C\C2C[C@@]2(C(=O)O)NC(=O)[C@@H]2C[C@@H](Oc3ccncc3)CN2C1=O)OC1CCCC1 (stereo partly shown)	RET	binding	competition with immobilised ligand	1 µM	94
CNC(=O)[C@@H]1CC[C@@H](n2c(-c3ccc4cnccc4c3)nc3ccc(C(=O)NCc4cccc(C(N)=O)c4)cc32)C1	RET V804M	binding	competition with immobilised ligand	1 µM	100
O=C(O)c1cc(-c2ccc(C3CCNCC3)cc2)c2ccc(-c3ccc(C(F)(F)F)cc3)cc2c1	RET V804M	cell-free assay	competition with immobilised ligand	1 µM	100
O=C(c1ccc(Nc2ncc(Cl)c(-c3cc4ccccc4s3)n2)cc1)N1CCC(N2CCCC2)CC1	RET M918T	binding	competition with immobilised ligand	1 µM	13
Nc1ncc2c(n1)-c1c([nH]c3ccc(C#CC4CC4)cc13)CCCC2	RET	binding	competition with immobilised ligand	1 µM	91

SMILES	target	effect on	technique	tested at	remaining binding [%]
CC(C)(C)c1ccc(-c2nc(CBr)nn2-c2cccc(O)c2)cc1	RET	cell-free assay	competition with immobilised ligand	10 µM	93
COc1cnc(Nc2cccc(S(N)(=O)=O)c2)nc1N1CCN(c2ccccc2)C(=O)C1	RET	binding	competition with immobilised ligand	1 µM	90
O=C(NCCCN1CCOCC1)c1ccc(Nc2ncc(Cl)c(-c3ccc(Cl)s3)n2)cc1	RET V804M	binding	competition with immobilised ligand	1 µM	15
COc1cnc(Nc2cccc(S(N)(=O)=O)c2)nc1N1CCN(c2ccccc2)CC1	RET M918T	binding	competition with immobilised ligand	1 µM	49
C=CC(=O)N1CCC(C(=O)NCC(=O)N2CCN(c3nc(-c4cnc(N)nc4C(F)F)nc(N4CCOCC4)n3)CC2)CC1	RET V804L	binding	competition with immobilised ligand	1 µM	100
c1cncc(-c2cccc(Nc3nccc(NC4CCCCC4)n3)c2)c1	RET M918T	binding	competition with immobilised ligand	10 µM	2.1
CN(CCCC(F)(F)F)c1nccc(-c2cnn3ncccc23)n1	RET	binding	–	1 µM	86
CN1CCN(c2ccc(Nc3nccc(-c4cccc([N+](=O)[O-])c4)n3)cc2C(F)(F)F)CC1	RET V804M	binding	–	10 µM	49
COc1ccnn2ncc(-c3ccnc(N(C)C)n3)c12	RET V804L	binding	–	1 µM	100
O=C(Nc1cccnn1)N1CCC(=Cc2cccc(Oc3ccc(C(F)(F)F)cn3)c2)CC1	RET	cell-free assay	competition with immobilised ligand	1 µM	100
Cc1cnn2ncc(-c3ccnc(N(C)C)n3)c2c1	RET M918T	binding	–	1 µM	100
O=C(c1ccc(Nc2nccc(-c3cc4ccccc4s3)n2)cc1)N1CCC(N2CCCC2)CC1	RET M918T	binding	competition with immobilised ligand	1 µM	83
C[C@H]1CCN(c2nccc(-c3cnn4ncccc34)n2)C1	RET	binding	–	1 µM	97
CC(C)CC(=O)N1CCc2nc(-c3ccc(Br)cc3)nc(N(C)Cc3ccccc3)c2C1	RET	cell-free assay	competition with immobilised ligand	0.1 µM	68
COc1ncc2cc3ccccc3nc2c1C#N	RET V804M	cell-free assay	competition with immobilised ligand	5 µM	98
O=C(Nc1c[nH]nc1C(=O)NC1CCNCC1)c1cc(F)cc(F)c1	RET	binding	competition with immobilised ligand	1 µM	100
F[C@@H]1CCN(c2nccc(-c3cnn4ncccc34)n2)C1	RET	binding	–	1 µM	92
O=C(Nc1cnc(Oc2ccc(F)cc2)nc1)N1CCc2ncccc2[C@@H]1c1ccc(F)cc1	RET M918T	cell-free assay	competition with immobilised ligand	1 µM	95
